Assay results collected from several papers.
pIC50: −log10 of the molar value.
Cell line: MDA-MB-435
Effect on: cell growth or viability

SMILES | method | tested at | time | endpoint | value
CCOC(=O)c1[nH]c(Br)c(-c2ccc(OC(F)(F)F)cc2)c1Br | SRB | – | – | pIC50 | 5.77
CC(C)C[C@H](NC(=O)[C@H](Cc1ccccc1)NC(=O)c1cnccn1)B(O)O | ATP luminescence | – | – | pIC50 | 8.10
COc1ccc(N(C)c2nc(C)nc3c2C[C@@H](C)C3)cc1 (racemic) | SRB | – | – | pIC50 | 7.77
COc1ccc(C(=O)/C=C/c2cccc3ccccc23)cc1S(N)(=O)=O | SRB | 10 µM | – | inhibition | 95%
O=C1CCC2(Oc3cccc4cccc(c34)O2)c2c(O)ccc(O)c21 | resazurin | – | 72 h | pIC50 | < 4.60
O=C1NC(=NCc2cccs2)S/C1=C\c1ccc2ncccc2c1 | – | – | – | pIC50 | 5.18
CCOC(=O)c1[nH]c(Br)c(-c2cccc(OC)c2)c1Br | SRB | – | – | pIC50 | 6.20
COc1ccc(C(=O)/C=C/c2cccnc2)cc1S(N)(=O)=O | SRB | 10 µM | – | inhibition | 26%
COc1cc(-c2ccc(-c3ccc(C(=N)N)nc3)s2)cc(OC)c1OC | SRB | – | – | GI50 | 1620 nM
COc1ccc(C(=O)/C=C/c2cccc(Br)c2)cc1S(N)(=O)=O | SRB | 10 µM | – | inhibition | 106%
CCOC(=O)c1[nH]c(Br)c(-c2ccc(Cl)cc2)c1Br | SRB | – | – | pIC50 | 6.04
COc1ccc(C(=O)/C=C/c2ccc(Cl)c(Cl)c2)cc1S(N)(=O)=O | SRB | – | 48 h | GI50 | 2400 nM
CCOC(=O)c1[nH]c(Br)c(-c2ccc(Br)cc2)c1Br | SRB | – | – | pIC50 | 6.51
